MrgX1 PAM = allosterically activates human MrgX1 receptor signaling. Q96LB2. MrgX1-HEK293, Fluo-4 calcium flux, FDSS; active compounds read high. B-score at 10 µM. 310,000 tested, 0.63% active. AID 588675;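 active = plate-corrected calcium response at least 3 library SD above typical, normal starting fluorescence, not activating the receptor alone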;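 also: compound read alongside a low EC10 to EC30 dose of BAM8-22 agonist; peak minus trough fluorescence over baseline measured at the second addition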
Target sequence (Q96LB2 whole entry, looked up): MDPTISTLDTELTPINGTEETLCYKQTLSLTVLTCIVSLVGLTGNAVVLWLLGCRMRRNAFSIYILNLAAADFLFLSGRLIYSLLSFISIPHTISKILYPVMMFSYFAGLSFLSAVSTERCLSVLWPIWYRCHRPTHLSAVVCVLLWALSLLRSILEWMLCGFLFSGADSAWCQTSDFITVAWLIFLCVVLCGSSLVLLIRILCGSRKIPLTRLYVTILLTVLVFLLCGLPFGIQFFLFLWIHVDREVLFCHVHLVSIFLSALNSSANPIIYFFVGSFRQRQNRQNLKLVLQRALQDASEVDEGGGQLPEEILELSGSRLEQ
MrgX1 antag = antagonists of human MrgX1 receptor. B-score at 10 µM. Q96LB2. 310,000 tested, 1.3% active. MRGX1-HEK293 calcium flux, Fluo-4, BAM8-22 antagonism; active compounds read low;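 active = calcium-response B-score plate-corrected more than 3 library SD below zero, starting fluorescence within 5 deviations, no agonist response on first addition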;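 also: peak minus trough fluorescence over baseline after final BAM8-22 challenge near maximal dose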
RGS4 block = human RGS4 inhibition; P49798; 310,000 tested, 0.45% active; HEK293 M3R/RGS4 inducible, Fluo-4 calcium flux; active compounds read high; triggered by carbachol at its EC20; AID 463165; B-score at 10 µM;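 active = B-score, a plate-corrected calcium signal, over three deviations above library mean, with baseline fluorescence within five deviations of library mean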;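 also: RGS4 expression induced by doxycycline in cells with stable M3 receptor; B-score is computed from the integrated fluorescence ratio over baseline after carbachol; higher B-score means a larger calcium signal and so more RGS4 inhibition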
Target sequence (P49798 whole entry, looked up): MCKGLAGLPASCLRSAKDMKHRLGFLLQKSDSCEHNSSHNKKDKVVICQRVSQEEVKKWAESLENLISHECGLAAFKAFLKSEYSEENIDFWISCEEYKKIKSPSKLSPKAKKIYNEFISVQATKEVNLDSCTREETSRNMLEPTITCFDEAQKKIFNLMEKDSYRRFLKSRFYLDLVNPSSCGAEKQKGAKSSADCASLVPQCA
MrgX1 ag = human MrgX1 receptor agonism, primary screen | MrgX1-HEK293 cells, Fluo-4 calcium fluorescence, agonist mode; active compounds read high | B-score at 10 µM | Q96LB2 | 310,000 tested, 0.44% active;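 active = calcium response B-score plate-corrected fluorescence ratio at least 3 library SD, with starting fluorescence B-score inside 5 SD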
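Test system: Stable human MrgX1 HEK293 cell line | Schedule: Overnight plating before 1 h dye loading | Read-out basis: Baseline-normalised fluorescence change ratio, B-scored | Detection: Kinetic calcium dye fluorescence, Fluo-4 NW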
RGS4 pot = potentiators or activators of RGS4. HEK293 M3R/inducible RGS4, carbachol calcium flux Fluo4; active compounds read low. B-score at 10 µM. 310,000 tested, 0.92% active. AID 463111;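 active = B-score of the integrated calcium signal more than 4 SD below the library mean, with starting fluorescence not abnormally high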;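 also: negative B-score means reduced calcium response which marks RGS4 activation or potentiation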
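System: HEK293 FlpIn-TREx cells, stable M3R, doxycycline-inducible RGS4. Timing: overnight RGS4 induction, 30 min dye load 37 °C, 20 min compound RT. Also added: carbachol, ECmax concentration. Measured by: Fluo4 fluorescence kinetic imaging of calcium. Evaluation: integrated calcium ratio converted to B score.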
MrgX1 ant reconf = human MrgX1 receptor antagonism, re-confirmation screen. MrgX1-HEK293, BAM8-22 calcium flux, Fluo-4; active compounds read low. remaining BAM8-22 calcium response % of control (active compounds read low), % at 10 µM. shares compounds with MrgX1 antag. AID 602420. 2,300 tested, 19% active;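 active = remaining agonist calcium response no higher than 100% minus 3 SD of agonist-only control wells, with starting fluorescence near control levels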;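 also: agonist BAM8-22 given at a near maximal EC90 to ECmax level; peak minus minimum fluorescence divided by baseline after agonist addition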
HEK293 Ca flux = MrgX1 antagonist counter-screen hit in parental HEK293 cells; shares compounds with MrgX1 antag; Fluo-4 calcium fluorescence, FDSS; fluorescence ratio F(max-min)/F0 at 10 µM; 4,000 tested, 2% active; AID 624111;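 active = duplicate-averaged calcium fluorescence ratio at least three times the standard deviation of buffer wells, a nonspecific response in parental cells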
HEK293 Ca counter = MrgX1 allosteric activator counter-screen hit in parental HEK293 cells | shares compounds with MrgX1 antag | parental HEK293 calcium flux, Fluo-4 fluorescence ratio; active compounds read high | fluorescence ratio F(max-min)/F0 at 10 µM | 4,000 tested, 0.4% active;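 active = calcium fluorescence ratio, averaged over duplicates, at least 3 SD of the buffer-well ratio, meaning a nonspecific response in receptor-free cells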;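 also: untransfected parental HEK293 lacking MrgX1 used as counterscreen for MrgX1 allosteric activators; fluorescence change taken during the second addition on a kinetic imager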
HEK293 Ca cntr2 = activity in parental HEK293 cells lacking MrgX1 receptor; shares compounds with MrgX1 antag; Fluo-4 calcium fluorescence (FDSS); active compounds read high; fluorescence ratio F(max-min)/F0 at 10 µM; 4,000 tested, 8.7% active; AID 624115;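 active = calcium fluorescence ratio at least three times the spread of buffer wells, meaning a non-specific response in parental cells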
Each line names hits and unclear results; the compound was inactive in the other large screens (follow-up assays come after a bar, where shown). In the library only some 3.5% were active in any assay of this set; here they are far more common.

CCOC(=O)C1CCN(c2ncnc3c2cnn3-c2ccccc2)CC1	MrgX1 antag -5 | MrgX1 ant reconf inactive | HEK293 Ca flux inactive | HEK293 Ca counter inactive | HEK293 Ca cntr2 inactive
Cc1ccc(C)c(OC2=NS(=O)(=O)c3ccccc32)c1	MrgX1 antag -4.84 | MrgX1 ant reconf inactive | HEK293 Ca flux inactive | HEK293 Ca counter inactive | HEK293 Ca cntr2 inactive
Nn1c(SCC(=O)Nc2nccs2)nnc1C1CC1	none
COc1ccc(-c2cc(C(=O)N3CCN(C(c4ccccc4)c4ccccc4)CC3)no2)cc1OC	MrgX1 antag -5.3 | MrgX1 ant reconf inactive | HEK293 Ca flux inactive | HEK293 Ca counter inactive | HEK293 Ca cntr2 inactive
CCC(C)(C)c1ccc2c(c1)C(=O)c1ccccc1C2=O	none
OCC1CCCN(c2nc(CN3CCCCC3)nc3scc(-c4ccccc4)c23)C1 (configuration not stated)	none
Cc1ccc(S(=O)(=O)NCC(c2ccco2)N2CCc3ccccc3C2)cc1 (configuration not stated)	MrgX1 antag -5.1 | MrgX1 ant reconf inactive | HEK293 Ca flux inactive | HEK293 Ca counter inactive | HEK293 Ca cntr2 inactive
COc1ccc(N/C(C)=C/C(=O)c2ccccc2)cc1	none
O=C(CN1CCN(c2ccccn2)CC1)N1c2ccccc2Sc2ccc(C(F)(F)F)cc21	none
COc1ccc(CC(C)N2CCN(Cc3ccccc3)CC2)c(OC)c1 (configuration not stated)	MrgX1 antag -4.52 | MrgX1 ant reconf inactive | HEK293 Ca flux inactive | HEK293 Ca counter inactive | HEK293 Ca cntr2 inactive
CC(O)(C#CCN1CCCCC1)c1ccccc1 (configuration not stated)	none
C#CCOC(=O)Nc1cccn(Cc2c(Cl)cccc2Cl)c1=O	none
CCCNC(=O)c1nc(C)n(-c2cc(Cl)ccc2Cl)n1	MrgX1 antag -8.2 | MrgX1 ant reconf 81% | HEK293 Ca flux inactive | HEK293 Ca counter inactive | HEK293 Ca cntr2 inactive
Cc1ccccc1CN1CCN(S(=O)(=O)c2cccs2)CC1	MrgX1 antag -4.6 | MrgX1 ant reconf inactive | HEK293 Ca flux inactive | HEK293 Ca counter inactive | HEK293 Ca cntr2 inactive
CCCNC(=O)NC(=O)CSc1nnc(-c2c[nH]c3ccccc23)o1	none
CN(C)S(=O)(=O)c1ccc(N2CCCC2)c(C(=O)OCC(=O)N2CCN(c3ccccc3)CC2)c1	none
CC(C)OCCCNC(=O)C1CC(=O)N(CCc2ccc(F)cc2)C1 (configuration not stated)	none
CN(C)CCCSc1nc2ccccc2s1	MrgX1 antag -7.1 | MrgX1 ant reconf 69% | HEK293 Ca flux inactive | HEK293 Ca counter inactive | HEK293 Ca cntr2 inactive
O=C(CSc1nc(-c2ccc(F)cc2)cs1)N1CCOCC1	MrgX1 antag -9.2 | MrgX1 ant reconf inactive | HEK293 Ca flux inactive | HEK293 Ca counter inactive | HEK293 Ca cntr2 inactive
O=C(NC1CCCCCCC1)c1ccc(Br)o1	MrgX1 antag -4.7 | MrgX1 ant reconf inactive | HEK293 Ca flux inactive | HEK293 Ca counter inactive | HEK293 Ca cntr2 inactive
CCOc1cc(CNc2ccc(OC)cc2)cc(Br)c1OCC(=O)NC(C)(C)C	none
Cn1c(SCC(=O)N2CCCc3ccccc32)nnc1-c1c[nH]c2ccccc12	none
CC(=O)Nc1n[nH]c(-c2ccc(C)cc2)c1C	MrgX1 antag -5.4 | MrgX1 ant reconf inactive | HEK293 Ca flux inactive | HEK293 Ca counter inactive | HEK293 Ca cntr2 inactive
COc1ccc(CNc2nc3nc(C)c(Cl)c(=O)n3[nH]2)cc1OC	MrgX1 antag -5.9 | MrgX1 ant reconf inactive | HEK293 Ca flux inactive | HEK293 Ca counter inactive | HEK293 Ca cntr2 inactive
Cc1nn(-c2ccc(Cl)cc2)c(=O)c2ccccc12	none
Cc1ccc(CNC(=O)C2CCCN2S(=O)(=O)c2ccc(F)cc2)cc1 (configuration not stated)	none
O=C(COC(=O)[C@@H]1CC(O)CN1S(=O)(=O)c1ccc2c(c1)OCCO2)Nc1ccccc1F (some centres not stated)	none
Nc1cn(C2OC(CO)C(O)C2O)c(=O)[nH]c1=O (configuration not stated)	none
CC(C)C(NS(=O)(=O)c1cccs1)C(=O)NCc1ccc2c(c1)OCO2 (configuration not stated)	MrgX1 antag -4.59 | MrgX1 ant reconf inactive | HEK293 Ca flux inactive | HEK293 Ca counter inactive | HEK293 Ca cntr2 inactive
O=C(O)[C@@H]1Cc2ccccc2N1	none
COC(=O)c1cc2c(=O)c3ccccc3oc2nc1C	none
CC(=O)Nc1ccc(NC(=O)Cn2cnc3c(nnn3Cc3ccc(F)cc3)c2=O)cc1	MrgX1 antag -6.8 | MrgX1 ant reconf inactive | HEK293 Ca flux inactive | HEK293 Ca counter inactive | HEK293 Ca cntr2 inactive
COc1ccc(NC(=O)CSc2ccccn2)cc1OC	MrgX1 antag -4.8 | MrgX1 ant reconf inactive | HEK293 Ca flux inactive | HEK293 Ca counter inactive | HEK293 Ca cntr2 inactive
O=C(/C=C/c1ccc(S(=O)(=O)N2CCOCC2)cc1)NCCCn1ccnc1	none
Cc1nc2ccccn2c1C(=O)N/N=C/c1ccc([N+](=O)[O-])cc1	none
COc1cccc(-c2c(C(=O)N/N=C(\C)c3cccnc3)nnn2-c2nonc2N)c1	none
COc1ccc(C2C3=C(CCCC3=O)Nc3ccc4ncccc4c32)cc1OC (configuration not stated)	MrgX1 antag -4.7 | MrgX1 ant reconf inactive | HEK293 Ca flux inactive | HEK293 Ca counter inactive | HEK293 Ca cntr2 inactive
COc1ccc(-c2cc(-c3ccccc3)c(C#N)c(SCC(=O)O)n2)cc1	none
COc1ccc(CNC(=O)C2CCCN2S(=O)(=O)c2ccc(Cl)cc2)cc1 (configuration not stated)	MrgX1 antag -5.5 | MrgX1 ant reconf 84% | HEK293 Ca flux inactive | HEK293 Ca counter inactive | HEK293 Ca cntr2 inactive
COc1ccc(CCNC(=O)C2CCCN2S(=O)(=O)c2ccc(F)cc2)cc1OC (configuration not stated)	MrgX1 antag -9 | MrgX1 ant reconf inactive | HEK293 Ca flux inactive | HEK293 Ca counter inactive | HEK293 Ca cntr2 inactive

Screens as filed in PubChem.
